{"data": "Measured values from different studies", "USP51": "Ubiquitin carboxyl-terminal hydrolase 51 (USP51, Homo sapiens, UniProt Q70EK9)", "CASP3": "Caspase-3 (CASP3, Homo sapiens, UniProt P42574)", "PDE10A": "cAMP and cAMP-inhibited cGMP 3',5'-cyclic phosphodiesterase 10A (PDE10A, Homo sapiens, UniProt Q9Y233)", "AAK1": "AP2-associated protein kinase 1 (AAK1, Homo sapiens, UniProt Q2M2I8)", "note": "Each line is one published result; the experiments were not run side by side."}
{"Structure (SMILES)": "CC[C@@]1(O)C(=O)OCc2c1cc1n(c2=O)Cc2cc3ccccc3nc2-1", "target": "USP51", "observed": "enzyme activity", "action": "inhibitor", "tested at": "5 µM", "inhibition [%]": 0}
{"Structure (SMILES)": "CC(=O)N[C@@H](CC(=O)O)C(=O)N[C@@H](CC(N)=O)C(=O)N[C@@H](CC(C)C)C(=O)N[C@H](C=O)CC(=O)O", "target": "CASP3", "observed": "enzyme activity", "action": "inhibitor", "tested at": "10 nM", "inhibition [%]": 25}
{"Structure (SMILES)": "Cn1cc(-c2cc(F)cc(N3CCn4c(cc5c4CCCC5)C3=O)c2CO)cc(Nc2ccc(N3CCN(C4COC4)CC3)cn2)c1=O", "target": "Calcium/calmodulin-dependent protein kinase type IV (CAMK4, Homo sapiens, UniProt Q16566)", "observed": "enzyme activity", "action": "inhibitor", "tested at": "0.1 µM", "inhibition [%]": 15}
{"Structure (SMILES)": "Cc1ncc(C)n2nc(/C=C/c3nc(N4CCCC4)cc(N4CCOCC4)n3)nc12", "target": "Prostaglandin F2-alpha receptor (PTGFR, Homo sapiens, UniProt P43088)", "observed": "ligand displacement", "tested at": "10 µM", "inhibition [%]": -9}
{"Structure (SMILES)": "O=C(Nc1cccnn1)N1CCN([C@@H]2CCOc3cc(C(F)(F)F)ccc32)CC1", "target": "Melanin-concentrating hormone receptor 1 (MCHR1, Homo sapiens, UniProt Q99705)", "observed": "cell-free assay", "tested at": "20 µM", "inhibition [%]": -13}
{"Structure (SMILES)": "CN(C)C(=O)COC(=O)Cc1ccc(OC(=O)c2ccc(NC(=N)N)cc2)cc1", "target": "CASP3", "observed": "enzyme activity", "action": "inhibitor", "tested at": "10 µM", "inhibition [%]": 0}
{"Structure (SMILES)": "COCc1c(-c2cc3cc(C)cc(OC)c3s2)c2c(N)ncnn2c1CN1CCNC(=O)C1", "target": "Growth hormone secretagogue receptor type 1 (GHSR, Homo sapiens, UniProt Q92847)", "observed": "ligand displacement", "method": "radioligand", "tested at": "10 µM", "inhibition [%]": 11}
{"Structure (SMILES)": "O=C(O[C@@H]1Cc2c(O)cc(O)cc2O[C@@H]1c1cc(O)c(O)c(O)c1-c1c([C@H]2Oc3cc(O)cc(O)c3C[C@H]2OC(=O)c2cc(O)c(O)c(O)c2)cc(O)c(O)c1O)c1cc(O)c(O)c(O)c1", "target": "Tyrosine-protein phosphatase non-receptor type 22 (PTPN22, Homo sapiens, UniProt Q9Y2R2)", "observed": "enzyme activity", "action": "inhibitor", "method": "fluorescence", "tested at": "10 µM", "inhibition [%]": 25}
{"Structure (SMILES)": "c1ccc(C(NCCNC(c2ccccc2)c2ccccc2)c2ccccc2)cc1", "target": "PDE10A", "observed": "enzyme activity", "action": "inhibitor", "tested at": "10 µM", "inhibition [%]": 0}
{"Structure (SMILES)": "CC(C)[C@]12O[C@H]1[C@@H]1O[C@]13[C@]1(O[C@H]1C[C@H]1C4=C(CC[C@@]13C)C(=O)OC4)[C@@H]2O", "target": "USP51", "observed": "enzyme activity", "action": "inhibitor", "tested at": "5 µM", "inhibition [%]": 0}
{"Structure (SMILES)": "CCOC(=O)c1ccc(OC(=O)CCCCCNC(=N)N)cc1", "target": "CASP3", "observed": "enzyme activity", "action": "inhibitor", "tested at": "10 µM", "inhibition [%]": 2}
{"Structure (SMILES)": "COC(=O)C[C@](O)(CCC(C)(C)O)C(=O)O[C@@H]1C(OC)=C[C@]23CCCN2CCc2cc4c(cc2[C@H]13)OCO4", "target": "USP51", "observed": "enzyme activity", "action": "inhibitor", "tested at": "5 µM", "inhibition [%]": 0}
{"Structure (SMILES)": "C[C@H](C(=O)N[C@H]1COc2ccccc2[C@@H]1S(C)(=O)=O)c1ccc(F)cc1", "target": "PDE10A", "observed": "enzyme activity", "action": "inhibitor", "tested at": "10 µM", "inhibition [%]": -4}
{"Structure (SMILES)": "CC[C@H]1[C@@H]2C[C@H]3[C@@H]4N(C)c5ccccc5[C@]45C[C@@H]([C@H]2[C@H]5O)N3[C@@H]1O", "target": "USP51", "observed": "enzyme activity", "action": "inhibitor", "tested at": "5 µM", "inhibition [%]": 26}
{"Structure (SMILES)": "C#Cc1n[nH]c2c(-c3cn([C@@H](C)c4ccccc4)c(=O)[nH]c3=O)cc(F)cc12", "target": "AAK1", "observed": "enzyme activity", "action": "inhibitor", "tested at": "0.1 µM", "inhibition [%]": -0.1}
{"Structure (SMILES)": "C[C@H]1C(=O)O[C@@H]2CCN3CC=C(COC(=O)[C@](C)(O)[C@]1(C)O)[C@H]23", "target": "USP51", "observed": "enzyme activity", "action": "inhibitor", "tested at": "5 µM", "inhibition [%]": 42}
{"Structure (SMILES)": "C#Cc1n[nH]c2c(-c3cn([C@@H](C)c4ccccn4)c(=O)[nH]c3=O)cc(F)cc12", "target": "AAK1", "observed": "enzyme activity", "action": "inhibitor", "tested at": "0.1 µM", "inhibition [%]": 4.6}
